Experimental data: ChEMBL document CHEMBL3259652, “Design and synthesis of novel 5,6-disubstituted pyridine-2,3-dione-3-thiosemicarbazone derivatives as potential anticancer agents” (Eur J Med Chem, 2014)

Key:
Assay type in all cases: functional, cell-based
MCF7 = assay: Antiproliferative activity against human MCF7 cells after 72 hrs by MTT assay; details: MCF7, 72 h
Method in brief: (§1)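 Log-phase cells seeded at 2 × 10⁴ cells/ml, 24 h at 37 °C in 5% CO₂, then exposed to compounds for 72 h at 37 °C. MTT (5 mg/ml) added for 4 h, medium discarded, formazan dissolved in DMSO, absorbance read at 570 nm. Each concentration in triplicate, experiment repeated three times. IC50 from dose-response curves of inhibition ratio versus untreated control.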

HCT-116 = assay: Antiproliferative activity against human HCT116 cells after 72 hrs by MTT assay; details: HCT-116, 72 h; method in brief: as §1
[1] = Antiproliferative activity against human Bel7402 cells after 72 hrs by MTT assay; details: Bel-7402, 72 h; method in brief: as §1

Compound | IC50 (MCF7) [µM] | IC50 (HCT-116) [µM] | IC50 [1] [µM]
Cc1ccccc1NC1=C/C(=N/NC(N)=S)C(=O)N=C1Nc1ccccc1C | 0.58 | 1.52 | 1.71
Cc1cccc(NC2=C/C(=N/NC(N)=S)C(=O)N=C2Nc2cccc(C)c2)c1 | 0.15 | 8.65 | 2.73
Cc1ccc(NC2=C/C(=N/NC(N)=S)C(=O)N=C2Nc2ccc(C)cc2)cc1 | 3.06 | 7.04 | 4.33
NC(=S)N/N=C1/C=C(Nc2ccccc2Cl)C(Nc2ccccc2Cl)=NC1=O | 3.49 | 3.54 | 3.42
NC(=S)N/N=C1/C=C(Nc2cccc(Cl)c2)C(Nc2cccc(Cl)c2)=NC1=O | 0.63 | 3.38 | 2.19
NC(=S)N/N=C1/C=C(Nc2ccc(Cl)cc2)C(Nc2ccc(Cl)cc2)=NC1=O | 1.37 | 0.19 | 0.82
COc1ccccc1NC1=C/C(=N/NC(N)=S)C(=O)N=C1Nc1ccccc1OC | 10.2 | 20.8 | 13.4
COc1cccc(NC2=C/C(=N/NC(N)=S)C(=O)N=C2Nc2cccc(OC)c2)c1 | > 50 | – | –
COc1ccc(NC2=C/C(=N/NC(N)=S)C(=O)N=C2Nc2ccc(OC)cc2)cc1 | 10.4 | 22.4 | 17.8
CCOc1ccc(NC2=C/C(=N/NC(N)=S)C(=O)N=C2Nc2ccc(OCC)cc2)cc1 | 13.7 | 21.3 | 31
NC(=S)N/N=C1/C=C(Nc2ccc(F)cc2)C(Nc2ccc(F)cc2)=NC1=O | 1.12 | 3.72 | 3.66
NC(=S)N/N=C1/C=C(Nc2ccc(Br)cc2)C(Nc2ccc(Br)cc2)=NC1=O | 2.58 | 2.15 | 5.84
NC(=S)N/N=C1/C=C(Nc2cccc([N+](=O)[O-])c2)C(Nc2cccc([N+](=O)[O-])c2)=NC1=O | 11.1 | 19.4 | 8.11
NC(=S)N/N=C1/C=C(Nc2ccccc2)C(Nc2ccccc2)=NC1=O | 7.11 | 24.7 | 11.9
Cc1ccccc1NC1=C/C(=N/N=C(\N)SCc2ccccc2)C(=O)N=C1Nc1ccccc1C | 16.3 | 13.8 | 17.1
Cc1cccc(NC2=C/C(=N/N=C(\N)SCc3ccccc3)C(=O)N=C2Nc2cccc(C)c2)c1 | 9.34 | 12.8 | 8.72
Cc1ccc(NC2=C/C(=N/N=C(\N)SCc3ccccc3)C(=O)N=C2Nc2ccc(C)cc2)cc1 | 13.4 | 8.27 | 7.68
N/C(=N\N=C1\C=C(Nc2cccc(Cl)c2)C(Nc2cccc(Cl)c2)=NC1=O)SCc1ccccc1 | 15.2 | 11.7 | 7.16
N/C(=N\N=C1\C=C(Nc2ccc(Cl)cc2)C(Nc2ccc(Cl)cc2)=NC1=O)SCc1ccccc1 | 7.72 | 9.6 | 17.3
N/C(=N\N=C1\C=C(Nc2ccc(F)cc2)C(Nc2ccc(F)cc2)=NC1=O)SCc1ccccc1 | 7.58 | 11.5 | 7.69
COc1ccccc1NC1=C/C(=N/N=C(\N)SCc2ccccc2)C(=O)N=C1Nc1ccccc1OC | 8.34 | 14.5 | 13.1
O=c1[nH]cc(F)c(=O)[nH]1 [FLUOROURACIL] | 7.08 | 10.5 | 11.1
